Measurements published in ChEMBL document CHEMBL2203175, “Discovery and optimization of sulfonyl acrylonitriles as selective, covalent inhibitors of protein phosphatase methylesterase-1” (J Med Chem, 2011).
Activity calls are given as the source filed them. No cut-off for these calls is given here.

Molecular target: Dipeptidyl peptidase 9 (Homo sapiens) (UniProt Q86TI2)
Experiment: Inhibition of DPP9 binding to FP-biotin in[12C][14N]-lysine, arginine and [13C6][15N2]-lysine, arginine labeled HEK293T cells at 20 uM after 1 hr by isotopic activity-based protein profiling-MudPIT assay
Format: cell-based
Settings: HEK-293T
Procedure, shortened: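 SILAC HEK 293T: light cells (12C14N-Lys/Arg) treated with compound, heavy cells (13C6 15N2-Lys/Arg) with DMSO, 1 h at 37 °C. Proteomes were mixed 1:1 (0.5 mg each) and labeled with FP-biotin (5 μM, 1 h, 25 °C), then streptavidin-enriched, digested on bead with trypsin, and run by MudPIT. Light/heavy ratios were normalized to a DMSO/DMSO control. Only SHs with ≥2 quantifiable peptides were kept; mean ± SEM across peptides.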

Dipeptidyl peptidase 9 (Homo sapiens), sequence (Q86TI2 2-863 limits assumed): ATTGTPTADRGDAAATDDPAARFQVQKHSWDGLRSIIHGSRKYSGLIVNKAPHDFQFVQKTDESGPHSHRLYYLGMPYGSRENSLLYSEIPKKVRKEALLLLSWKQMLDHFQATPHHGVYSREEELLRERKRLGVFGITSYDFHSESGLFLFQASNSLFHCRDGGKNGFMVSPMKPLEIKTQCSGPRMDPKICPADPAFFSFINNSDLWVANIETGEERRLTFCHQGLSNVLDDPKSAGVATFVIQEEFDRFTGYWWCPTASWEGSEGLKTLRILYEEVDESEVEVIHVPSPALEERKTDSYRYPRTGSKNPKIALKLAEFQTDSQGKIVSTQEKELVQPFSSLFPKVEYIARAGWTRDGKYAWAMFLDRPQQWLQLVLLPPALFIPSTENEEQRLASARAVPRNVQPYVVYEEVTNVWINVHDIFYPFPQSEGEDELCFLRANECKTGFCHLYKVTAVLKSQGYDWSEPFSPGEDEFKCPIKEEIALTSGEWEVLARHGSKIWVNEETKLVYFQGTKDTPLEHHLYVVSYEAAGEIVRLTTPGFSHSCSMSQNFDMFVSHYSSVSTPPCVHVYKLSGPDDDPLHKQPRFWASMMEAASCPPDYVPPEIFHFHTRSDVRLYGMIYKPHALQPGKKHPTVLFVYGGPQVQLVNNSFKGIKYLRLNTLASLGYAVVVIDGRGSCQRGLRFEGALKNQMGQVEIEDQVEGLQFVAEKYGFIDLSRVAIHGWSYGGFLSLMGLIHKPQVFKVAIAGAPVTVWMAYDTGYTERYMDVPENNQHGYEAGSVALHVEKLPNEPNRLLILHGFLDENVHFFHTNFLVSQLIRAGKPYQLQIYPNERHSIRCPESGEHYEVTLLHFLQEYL

For `N#C/C(=C\c1cccn1S(=O)(=O)c1cccc([N+](=O)[O-])c1)S(=O)(=O)c1ccc(F)cc1`, the inhibition was “inactive”.
